Assays:
Escherichia coli [1] = experiment: Antibacterial activity against Escherichia coli expressing CTX-M-15/TEM-1 assessed as concentration required to restore ceftibuten activity incubated for 16 to 20 hrs in presence of 1 ug/ml ceftibuten by broth microdilution method; assay type: functional; settings: time 16-20 hrs
Klebsiella pneumoniae [2] = experiment: Antibacterial activity against Klebsiella pneumoniae expressing SHV-12/TEM-1 assessed as concentration required to restore ceftibuten activity incubated for 16 to 20 hrs in presence of 1 ug/ml ceftibuten by broth microdilution method; assay type: functional; settings: time 16-20 hrs
Escherichia coli [3] = experiment: Antibacterial activity against Escherichia coli 786978 expressing KPC assessed as concentration required to restore ceftibuten activity incubated for 16 to 20 hrs in presence of 1 ug/ml ceftibuten by broth microdilution method; assay type: functional; settings: time 16-20 hrs
Klebsiella pneumoniae [4] = experiment: Antibacterial activity against Klebsiella pneumoniae 156309 expressing SHV-11/TEM-1/KPC-2 assessed as concentration required to restore ceftibuten activity incubated for 16 to 20 hrs in presence of 1 ug/ml ceftibuten by broth microdilution method; assay type: functional; settings: time 16-20 hrs
Escherichia coli [5] = experiment: Antibacterial activity against Escherichia coli J53 expressing SHV-5/TEM-1/AmpC assessed as concentration required to restore ceftibuten activity incubated for 16 to 20 hrs in presence of 1 ug/ml ceftibuten by broth microdilution method; assay type: functional; settings: time 16-20 hrs
Klebsiella pneumoniae [6] = experiment: Antibacterial activity against Klebsiella pneumoniae 196477 expressing AmpC/CMY-2/TEM-1/CTX-M-15 assessed as concentration required to restore ceftibuten activity incubated for 16 to 20 hrs in presence of 1 ug/ml ceftibuten by broth microdilution method; assay type: functional; settings: time 16-20 hrs
Escherichia coli [7] = experiment: Antibacterial activity against Escherichia coli 664507 expressing OXA-48 assessed as concentration required to restore ceftibuten activity incubated for 16 to 20 hrs in presence of 1 ug/ml ceftibuten by broth microdilution method; assay type: functional; settings: time 16-20 hrs
Summary of the method: (§1)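 Tested against a 25-strain challenge panel of clinical E. coli and K. pneumoniae isolates carrying ESBL (n = 5), KPC (n = 11), class C (n = 4) or OXA-48 (n = 5) β-lactamases. Ceftibuten was held at 1 μg/mL while the BLI concentration varied. The read-out was the BLI concentration that rescued ceftibuten activity.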

Klebsiella pneumoniae [8] = experiment: Antibacterial activity against Klebsiella pneumoniae expressing OXA-48 assessed as concentration required to restore ceftibuten activity incubated for 16 to 20 hrs in presence of 1 ug/ml ceftibuten by broth microdilution method; assay type: functional; settings: time 16-20 hrs
Escherichia coli [9] = experiment: (§2) In vivo antibacterial activity against Escherichia coli expressing TEM-1/CTX-M-15 infected in C3H/HeJ mouse assessed as log10 reduction in CFU in kidney at 1 to 300 mg/kg, sc administered every 12 hrs for 3 days starting from 4 days post infection and measured at 7 days post infection (reference value: 6.7 log10CFU); assay type: functional; settings: dose 1-300 mg/kg; time 3 day
Escherichia coli [10] = experiment: as §2, with “bladder” for “kidney”, “5.8” for “6.7”; assay type: functional; settings: dose 1-300 mg/kg; time 3 day
Escherichia coli [11] = experiment: as §2, with “urine” for “kidney”; assay type: functional; settings: dose 1-300 mg/kg; time 3 day
Escherichia coli [12] = experiment: Antibacterial activity against Escherichia coli expressing TEM-1/SHV-12 assessed as concentration required to restore ceftibuten activity incubated for 16 to 20 hrs in presence of 1 ug/ml ceftibuten by broth microdilution method; assay type: functional; settings: time 16-20 hrs
Escherichia coli [13] = experiment: Antibacterial activity against Escherichia coli expressing CTX-M-2 assessed as concentration required to restore ceftibuten activity incubated for 16 to 20 hrs in presence of 1 ug/ml ceftibuten by broth microdilution method; assay type: functional; settings: time 16-20 hrs
[14] = Inhibition of bacterial beta-lactamase SHV-5 using cefotaxime as substrate preincubated for 15 mins followed by substrate addition and measured after 10 mins by spectrophotometric analysis; parameters: species or system Bacteria
Summary of the method: (§3)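 IC50 is the mean of duplicate runs on separate days. A run was repeated automatically if it differed by more than 20% from the previous result.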

[15] = Inhibition of bacterial beta-lactamase KPC-2 using imipenem as substrate preincubated for 15 mins followed by substrate addition and measured after 10 mins by spectrophotometric analysis; parameters: species or system Bacteria; summary of the method: as §3
Klebsiella pneumoniae [16] = experiment: Antibacterial activity against Klebsiella pneumoniae expressing TEM-1/SHV-12 assessed as concentration required to restore ceftibuten activity incubated for 16 to 20 hrs in presence of 1 ug/ml ceftibuten by broth microdilution method; assay type: functional; settings: time 16-20 hrs
Klebsiella pneumoniae [17] = experiment: Antibacterial activity against Klebsiella pneumoniae expressing SHV-5/KPC-2/TEM-1 assessed as concentration required to restore ceftibuten activity incubated for 16 to 20 hrs in presence of 1 ug/ml ceftibuten by broth microdilution method; assay type: functional; settings: time 16-20 hrs
Escherichia coli [18] = experiment: Antibacterial activity against Escherichia coli expressing AmpC/SHV-12/CTX-M-15/TEM-1 assessed as concentration required to restore ceftibuten activity incubated for 16 to 20 hrs in presence of 1 ug/ml ceftibuten by broth microdilution method; assay type: functional; settings: time 16-20 hrs
Klebsiella pneumoniae [19] = experiment: Antibacterial activity against Klebsiella pneumoniae expressing SHV-1/TEM-1/KPC-2 assessed as concentration required to restore ceftibuten activity incubated for 16 to 20 hrs in presence of 1 ug/ml ceftibuten by broth microdilution method; assay type: functional; settings: time 16-20 hrs
Klebsiella pneumoniae [20] = experiment: Antibacterial activity against Klebsiella pneumoniae expressing SHV-11/TEM-1/KPC-3 assessed as concentration required to restore ceftibuten activity incubated for 16 to 20 hrs in presence of 1 ug/ml ceftibuten by broth microdilution method; assay type: functional; settings: time 16-20 hrs
Klebsiella pneumoniae [21] = experiment: Antibacterial activity against Klebsiella pneumoniae expressing SHV-12/TEM-1/KPC-2/AmpC assessed as concentration required to restore ceftibuten activity incubated for 16 to 20 hrs in presence of 1 ug/ml ceftibuten by broth microdilution method; assay type: functional; settings: time 16-20 hrs
Klebsiella pneumoniae [22] = experiment: Antibacterial activity against Klebsiella pneumoniae expressing KPC-3/TEM-1/AmpC assessed as concentration required to restore ceftibuten activity incubated for 16 to 20 hrs in presence of 1 ug/ml ceftibuten by broth microdilution method; assay type: functional; settings: time 16-20 hrs
Escherichia coli [23] = experiment: Antibacterial activity against Escherichia coli 849121 expressing KPC assessed as concentration required to restore ceftibuten activity incubated for 16 to 20 hrs in presence of 1 ug/ml ceftibuten by broth microdilution method; assay type: functional; settings: time 16-20 hrs
Klebsiella pneumoniae [24] = experiment: Antibacterial activity against Klebsiella pneumoniae 845661 expressing KPC assessed as concentration required to restore ceftibuten activity incubated for 16 to 20 hrs in presence of 1 ug/ml ceftibuten by broth microdilution method; assay type: functional; settings: time 16-20 hrs
Klebsiella pneumoniae [25] = experiment: Antibacterial activity against Klebsiella pneumoniae 845670 expressing KPC assessed as concentration required to restore ceftibuten activity incubated for 16 to 20 hrs in presence of 1 ug/ml ceftibuten by broth microdilution method; assay type: functional; settings: time 16-20 hrs
Escherichia coli [26] = experiment: Antibacterial activity against Escherichia coli SI-P026TC expressing CMY-2/TEM-1 assessed as concentration required to restore ceftibuten activity incubated for 16 to 20 hrs in presence of 1 ug/ml ceftibuten by broth microdilution method; assay type: functional; settings: time 16-20 hrs
Klebsiella pneumoniae [27] = experiment: Antibacterial activity against Klebsiella pneumonia 217917 expressing CMY-2/TEM-1 assessed as concentration required to restore ceftibuten activity incubated for 16 to 20 hrs in presence of 1 ug/ml ceftibuten by broth microdilution method; assay type: functional; settings: time 16-20 hrs; summary of the method: as §1
Klebsiella pneumoniae [28] = experiment: Antibacterial activity against Klebsiella pneumonia DOV expressing OXA-48 assessed as concentration required to restore ceftibuten activity incubated for 16 to 20 hrs in presence of 1 ug/ml ceftibuten by broth microdilution method; assay type: functional; settings: time 16-20 hrs; summary of the method: as §1
Klebsiella pneumoniae [29] = experiment: Antibacterial activity against Klebsiella pneumonia SI-C05 expressing OXA-48 assessed as concentration required to restore ceftibuten activity incubated for 16 to 20 hrs in presence of 1 ug/ml ceftibuten by broth microdilution method; assay type: functional; settings: time 16-20 hrs; summary of the method: as §1
Escherichia coli [30] = experiment: Antibacterial activity against Escherichia coli 664520 expressing OXA-48 assessed as concentration required to restore ceftibuten activity incubated for 16 to 20 hrs in presence of 1 ug/ml ceftibuten by broth microdilution method; assay type: functional; settings: time 16-20 hrs; summary of the method: as §1
[31] = Apparent permeability across apical to basolateral side in human Caco-2 cells at 5 uM measured after 2 hrs by LC-MS/MS method; assay type: ADME, cell-based; settings: caco-2, 2 h
[32] = Apparent permeability across basolateral to apical side in human Caco-2 cells at 5 uM measured after 2 hrs by LC-MS/MS method; assay type: ADME, cell-based; settings: caco-2, 2 h
[33] = AUC in mouse at 1.2 mg/kg, sc; assay type: ADME, organism-based; parameters: dose 1.2 mg/kg; settings: in vivo
[34] = AUC in mouse at 12 mg/kg, sc; assay type: ADME, organism-based; parameters: dose 12 mg/kg; settings: in vivo
Summary of the method: (§4)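 Single-dose pharmacokinetics of the parent BLI in mice given subcutaneously at 1.2, 12 and 38 mg/kg. The AUC is reported in mg∗h/L and was used to check dose proportionality. The study was run to choose dosing regimens for the murine ascending UTI efficacy model.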

[35] = AUC in mouse at 38 mg/kg, sc; assay type: ADME, organism-based; parameters: dose 38 mg/kg; settings: in vivo; summary of the method: as §4
Escherichia coli [36] = experiment: as §2, with “kidney administration of compound:ceftibuten 1:1 ratio” for “kidney”, “sc” for “sc administered”; assay type: functional; settings: dose 1-300 mg/kg; time 3 day
Escherichia coli [37] = experiment: as §2, with “urine administration of compound:ceftibuten 1:1 ratio” for “kidney”, “sc” for “sc administered”; assay type: functional; settings: dose 1-300 mg/kg; time 3 day
Escherichia coli [38] = experiment: In vivo antibacterial activity against Escherichia coli expressing TEM-1/CTX-M-15 infected in C3H/HeJ mouse assessed as log10 reduction in CFU in bladder administration of compound:ceftibuten 1:1 ratio at 1 to 300 mg/kg, sc every 12 hrs for 3 days starting from 4 days post infection and measured at 7 days post infection (reference value: 5.8 log10CFU); settings: dose 1-300 mg/kg; time 3 day

Question: With `Nc1nc(/C(=C/CC(=O)O)C(=O)N[C@@H]2C(=O)N3C(C(=O)O)=CCS[C@H]23)cs1` [CEFTIBUTEN] as the molecule, how does the Activity (Escherichia coli [1]) read?
Answer: 128 µg/mL

Question: And the Activity (Klebsiella pneumoniae [2])?
Answer: 32 µg/mL

Question: And the Activity (Escherichia coli [3])?
Answer: 8 µg/mL

Question: What about the Activity (Klebsiella pneumoniae [4]) of the same molecule?
Answer: 256 µg/mL

Question: And the Activity (Escherichia coli [5])?
Answer: 256 µg/mL

Question: What about the Activity (Klebsiella pneumoniae [6]) of the same molecule?
Answer: 4 µg/mL

Question: And the Activity (Escherichia coli [7])?
Answer: 128 µg/mL

Question: And the Activity (Klebsiella pneumoniae [8])?
Answer: 256 µg/mL

Question: And the Activity (Escherichia coli [9])?
Answer: 2 log10CFU/ml

Question: What about the Activity (Escherichia coli [10]) of the same molecule?
Answer: 2 log10CFU/ml

Question: What about the Activity (Escherichia coli [11]) of the same molecule?
Answer: 2 log10CFU/ml

Question: With `CCC(=O)N[C@H]1Cc2cccc(C(=O)O)c2OB1O` [LEDABORBACTAM] as the molecule, how does the Activity (Escherichia coli [12]) read?
Answer: 0.03 µg/mL

Question: What about the Activity (Escherichia coli [13]) of the same molecule?
Answer: 0.004 µg/mL

Question: What about the IC50 [14] of the same molecule?
Answer: 126 nM

Question: What about the IC50 [15] of the same molecule?
Answer: 80 nM

Question: What about the Activity (Escherichia coli [1]) of the same molecule?
Answer: 0.12 µg/mL

Question: What about the Activity (Klebsiella pneumoniae [2]) of the same molecule?
Answer: 0.06 µg/mL

Question: What about the Activity (Escherichia coli [3]) of the same molecule?
Answer: 0.5 µg/mL

Question: And the Activity (Klebsiella pneumoniae [4])?
Answer: 0.5 µg/mL

Question: What about the Activity (Escherichia coli [5]) of the same molecule?
Answer: 0.03 µg/mL

Question: What about the Activity (Klebsiella pneumoniae [6]) of the same molecule?
Answer: 0.016 µg/mL

Question: What about the Activity (Escherichia coli [7]) of the same molecule?
Answer: 0.03 µg/mL

Question: And the Activity (Klebsiella pneumoniae [8])?
Answer: 1 µg/mL

Question: What about the Activity (Klebsiella pneumoniae [16]) of the same molecule?
Answer: 0.016 µg/mL

Question: And the Activity (Klebsiella pneumoniae [17])?
Answer: <=0.002 ug ml-1

Question: And the Activity (Escherichia coli [18])?
Answer: 0.016 µg/mL

Question: And the Activity (Klebsiella pneumoniae [19])?
Answer: 1 µg/mL

Question: What about the Activity (Klebsiella pneumoniae [20]) of the same molecule?
Answer: 0.06 µg/mL

Question: And the Activity (Klebsiella pneumoniae [21])?
Answer: 0.25 µg/mL

Question: What about the Activity (Klebsiella pneumoniae [22]) of the same molecule?
Answer: 0.5 µg/mL

Question: And the Activity (Escherichia coli [23])?
Answer: <=0.002 ug ml-1

Question: And the Activity (Klebsiella pneumoniae [24])?
Answer: 2 µg/mL

Question: What about the Activity (Klebsiella pneumoniae [25]) of the same molecule?
Answer: <=0.002 ug ml-1

Question: And the Activity (Escherichia coli [26])?
Answer: 0.5 µg/mL

Question: And the Activity (Klebsiella pneumoniae [27])?
Answer: 0.12 µg/mL

Question: What about the Activity (Klebsiella pneumoniae [28]) of the same molecule?
Answer: 0.016 µg/mL

Question: And the Activity (Klebsiella pneumoniae [29])?
Answer: 0.03 µg/mL

Question: And the Activity (Escherichia coli [30])?
Answer: 1 µg/mL

Question: What about the Papp [31] of the same molecule?
Answer: 0.11 10^-6 cm/s

Question: What about the Papp [32] of the same molecule?
Answer: 0.15 10^-6 cm/s

Question: And the AUC [33]?
Answer: 7.8 mg·h/L

Question: What about the AUC [34] of the same molecule?
Answer: 76 mg·h/L

Question: What about the AUC [35] of the same molecule?
Answer: 250 mg·h/L

Question: And the Activity (Escherichia coli [36])?
Answer: 2 log10CFU/ml

Question: What about the Activity (Escherichia coli [37]) of the same molecule?
Answer: 4 log10CFU/ml

Question: What about the Activity (Escherichia coli [38]) of the same molecule?
Answer: 3.2 log10CFU/ml
